A selection: hits, their analogues and other compounds. The true share with any hit is near 2.2%.
HNF4A DNA FP = change in binding of human HNF4A to DNA, primary screen, biochemical, fluorescence polarization, FITC-DNA | Hepatocyte nuclear factor 4-alpha (Homo sapiens), P41235 | 1 h | activity change, % at 10 µM | 0.3% of 360,000 active | AID 1224865, 2016; in the data active = activity change above about 30%, passing the limit was not always enough
Target sequence (P41235 whole entry, looked up): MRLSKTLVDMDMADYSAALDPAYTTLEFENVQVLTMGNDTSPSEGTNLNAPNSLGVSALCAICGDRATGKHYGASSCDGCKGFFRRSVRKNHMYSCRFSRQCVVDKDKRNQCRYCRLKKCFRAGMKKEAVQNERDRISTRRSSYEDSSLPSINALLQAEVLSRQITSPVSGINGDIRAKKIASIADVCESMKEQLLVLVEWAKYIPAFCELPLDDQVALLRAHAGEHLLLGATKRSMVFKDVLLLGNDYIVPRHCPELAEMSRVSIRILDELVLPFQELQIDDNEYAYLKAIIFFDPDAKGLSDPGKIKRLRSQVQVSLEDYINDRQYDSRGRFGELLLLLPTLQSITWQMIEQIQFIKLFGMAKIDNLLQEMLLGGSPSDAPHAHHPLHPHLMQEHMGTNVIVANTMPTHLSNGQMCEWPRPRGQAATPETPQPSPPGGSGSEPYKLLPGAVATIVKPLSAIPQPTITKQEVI
Granule exo inh = LAMP-1 surface exposure blockers, TALL-104 cells – cell-based, flow cytometry, MLPCN library, primary screen; TALL-104 LAMP-1 surface exposure; cells stimulated with thapsigargin and PMA; inhibition, % at 10 µM; 0.66% of 360,000 active;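 active = inhibition above about 55%, limit read from the data; inconclusive = no clear call, values can overlap the other calls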
CSN inh = inhibitors of CSN-mediated cullin deneddylation, primary screen, biochemical, fluorescence polarization, uHTS; COP9 signalosome complex subunit 5 (Homo sapiens), Q92905; inhibition, % at 12.5 µM; AID 651999, 2013; 0.38% of 360,000 active; Purified CSN, SCF-Nedd8-OG deneddylation;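 active = pattern-corrected inhibition above about 35%, with an unprinted fluorescence ratio check between 0.5 and 1.5, limit read from the data, passing the limit was not always enough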;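 note: 0% = enzyme with substrate and 100% = substrate without enzyme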
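Assay system: HEK293T-derived human Csn5 enzyme; quantity: 0.24 nM enzyme; medium: Tris/NaCl/DTT buffer, pH 7.5; also added: substrate SCFSkp2-Nedd8OG, 10 nM; doses: 12.5 µM compound; schedule: 90 min reaction at room temperature; signal: FP; read-out: % inhibition of substrate cleavage by Csn5; benchmarks: substrate-only high control, full reaction low control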
Myeloid diff MLP = induction of myeloid progenitor differentiation, primary screen, cell-based, flow cytometry, MLPCN library; ER-HoxA9 myeloid progenitors, lysozyme-GFP differentiation; calls only at 10 µM; 1% of 360,000 active; AID 624256, 2012;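 active = normalized GFP-positive differentiation at or above the plate's own cutoff, the solvent-only control mean plus 3 SD; inconclusive = no clear call, values can overlap the other calls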;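 note: cells exposed to compound for four days before flow analysis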
Myeloid diff = inducers of myeloid progenitor differentiation, confirmation, cell-based, GFP/Mac1 flow cytometry, cherry pick 01 | shares compounds with Myeloid diff MLP | ER-HoxA9 myeloid progenitors, GFP/Mac1 double-positive flow | calls only | 2% of 2,300 active | AID 651706, 2012;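 active = share of green or green-and-red cells above 9 and 9% in run 1 or 4 and 3% in run 2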
GFP autofluor = counter-screen for myeloid differentiation promoters: compound fluorescence; AID 651707; ER-HoxA9 myeloid progenitors, no estrogen, GFP autofluorescence flow cytometry; vehicle wells 0%, positive control 100%; fluorescence response, % (test concentration not listed); shares compounds with Myeloid diff MLP; 7.4% of 2,300 active;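 active = over 5% cells positive for green fluorescent reporter, or over 2% positive for both it and APC stain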;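 note: range taken on the double positive population between DMSO and positive control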
Granule exo CP1 = inhibitors of lytic granule exocytosis, confirmation, TALL-104 cells, flow cytometry, Cherry Pick01; shares compounds with Granule exo inh; LAMP-1 externalization; stimulated with PMA plus thapsigargin; inhibition, % at 10 µM; 11% of 1,500 active; in the data active = inhibition above about 60%;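 note: 0% = stimulated vehicle wells and 100% = unstimulated wells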
Starred values were filed as active, the others as inactive; i = inactive; ? = inconclusive; nt = not tested or not shown; + = active, no number.

SMILES	HNF4A DNA FP	Granule exo inh	CSN inh	Myeloid diff MLP	Myeloid diff	GFP autofluor	others
COc1ccc2nc(C)cc(SCC(=O)NNC(=O)COc3ccc(C)cc3)c2c1	2	-2	1	i	i	0
CC1(C)C2CCC1(CS(=O)(=O)N1CCN(c3ccc(F)cc3)CC1)C(=O)C2 (centres undefined)	-1	5	0	i	nt	nt
O=C(NCCc1ccco1)C(=O)NCC1CCCN1S(=O)(=O)c1ccccc1 (centres undefined)	-1	3	3	+	i	0
CS(=O)(=O)NCCSCc1ccco1	-3	0	7	i	i	1
c1ccc(COc2ccc(-c3cc4nc(NCCCn5ccnc5)ccn4n3)cc2)cc1	7	72*	2	i	i	0	Granule exo CP1=99*
CSc1cccc(-n2ccc(=O)c(C)c2C)c1	-3	5	3	i	nt	nt
COc1cccc(C(O)c2ncc(-c3cccc(F)c3)[nH]2)c1 (centres undefined)	-2	0	-4	i	nt	nt
O=C(Cc1ccccc1)NCC(=O)OCC(=O)c1ccc(OC(=O)c2ccccc2)cc1	-1	-2	1	i	i	0
Cc1ccc2c(CN3CCC(C)CC3)cc(=O)oc2c1C	3	-1	4	i	nt	nt
C#Cc1ccc([C@H]2C=C(C(=O)NCc3nc4ccccc4[nH]3)O[C@@H](OCc3ccc(CO)cc3)C2)cc1	8	5	9	i	i	0
Cc1ccc(S(=O)(=O)c2nc(S(C)(=O)=O)sc2N2CCOCC2)cc1	-8	3	2	i	i	0
CCN(CC)S(=O)(=O)c1ccc2[nH]c(=O)c3ccccc3c2c1	-4	-6	4	i	nt	nt
S=C(NNc1ccc2ccccc2c1)NC1CCCCC1	1	0	-1	i	i	0
CCOC(=O)c1cc(CC)sc1NC(=O)COC(=O)C1CCC1	0	-2	-3	i	nt	nt
O=C(CC1SCCNC1=O)Nc1cccc(Cl)c1 (centres undefined)	3	-3	3	i	nt	nt
CN1CCN(c2nc3c(c(=O)[nH]c(=O)n3C)n2Cc2cccc(Br)c2)CC1	-2	1	6	i	nt	nt
O=S(=O)(c1ccc2ccccc2c1)N1CCN(c2ccc(O)cc2)CC1	0	0	0	+	i	0
CCN(C[C@H]1N[C@@](CC)(C(=O)OC)[C@H]2C(=O)N(Cc3ccccc3)C(=O)[C@@H]12)S(=O)(=O)c1ccc(OC)cc1	1	-2	4	i	i	0
CCCCn1c(/C=C/c2ccco2)nc2ccccc21	3	-1	4	i	nt	nt
Cc1ccc(CNC(=O)c2cc3c(=O)n4ccccc4nc3n(Cc3ccco3)c2=N)cc1	-10	1	14	i	nt	nt
CCCCn1c(=O)[nH]c2c(oc3ccccc32)c1=O	3	-7	3	+	i	0
COc1ccc(-c2cc(=O)oc3c(C)c(OCC(=O)N(C)C)ccc23)cc1	1	2	-4	+	i	0
Cc1ccc(N=C2NC(=O)/C(=C/c3cn(C)c4ccccc34)S2)cc1C	65*	4	54	+	i	35*
CCOc1ccc(-c2nnc(NC(=O)Cc3cc(OC)c(OC)c(OC)c3)o2)cc1	5	-1	-3	i	nt	nt
O=C(COCc1ccccc1)N[C@@H]1c2ccccc2CC[C@@H]1OCc1ccccc1	3	5	-1	?	nt	nt
SMILES	HNF4A DNA FP	Granule exo inh	CSN inh	Myeloid diff MLP	Myeloid diff	GFP autofluor	others
CCOC(=O)Cc1csc(NC(=O)c2sc3nc4cc(C)ccc4cc3c2N)n1	14	4	14	i	i	1
COc1cc(CC(=O)OCC(=O)c2c[nH]c3ccccc23)cc(OC)c1OC	4	1	1	i	i	9.7*
O=C(Nc1cc(Cl)c(O)c(Cl)c1)C1CCCO1 (centres undefined)	2	-1	7	i	nt	nt
CC(C)n1ncc2c(C(=O)Nc3ccc(S(C)(=O)=O)cc3)cc(C3CC3)nc21	2	-9	0	i	nt	nt
CN(c1ccc(C(=O)N2CCN(Cc3ccc4c(c3)OCO4)CC2)cc1)S(=O)(=O)c1ccccc1	-1	-1	0	i	nt	nt
Cc1cc(C)n2nc(SCC(=O)N3CCC(C)CC3)nc2n1	-4	0	0	i	nt	nt
CCOc1ccccc1N(CC(=O)NC1CCCCC1)S(=O)(=O)c1ccc(C)cc1	1	93*	1	+	i	0	Granule exo CP1=-12
COc1ccc(N(CC(=O)NC2CCCC2)C(=O)Cn2nnc(-c3ccc(C)cc3)n2)cc1OC	2	-4	-3	i	i	1
CC(C(=O)N1CCc2ccccc21)N1CCN(c2cccc(C(F)(F)F)c2)CC1 (centres undefined)	1	61*	4	+	i	0	Granule exo CP1=-13
O=C(CN1CCN(c2ncccn2)CC1)Nc1ccccc1-n1cccc1	-1	8	4	+	i	0
O=C(CN1C(=O)NC(c2ccccc2)(c2ccccc2)C1=O)NCc1cccs1	3	-1	0	i	nt	nt
Cc1cccc(OCCOC(=O)c2c(-c3ccccc3)noc2C)c1	-4	75*	-3	+	i	1	Granule exo CP1=-9
CCc1nc2ccccc2c(C(=O)NCc2ccccc2)c1C	-6	-2	-6	i	i	0
COc1ccc(-n2c(Cc3cccn3C)nnc2SCC(=O)Nc2nc(C)cs2)cc1	1	0	2	i	i	0
OC(c1ccccc1)(c1ccccc1)C1CCN(CCCOc2ccc3c(c2)CCCC3)CC1	-5	62*	4	+	i	0	Granule exo CP1=5
COc1cc2c(cc1OC)-c1cc3ccc4c(c3c[n+]1CC2)OCO4	-50	-7	-14	+	+	1
N#Cc1ccsc1NC(=O)C1CC(=O)N(Cc2ccccc2)C1 (centres undefined)	3	-5	2	i	i	0
CCOc1ccc(-n2c(COc3ccc(C)cc3)nnc2SCC(N)=O)cc1	6	-4	3	i	i	0

From PubChem
